DENV2 CPE rescue – protects cells from dengue virus 2 cytopathic effect; DENV2-infected cells, cytopathic effect rescue, plate reader; CPE inhibition, % at 9.99 µM; 1.7% of 350,000 active; in the data active = CPE inhibition above about 20%, passing the limit was not always enough; tested in BHK-21 cells;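 also: 0% = median of neutral control wells and 100% = median of positive control wells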
SIRT5 block – inhibitors of human sirtuin-5 desuccinylase; 1.1% of 330,000 active; Purified SirT5, succinyl-peptide AMC, trypsin-coupled fluorescence; inhibition, % at 15 µM; in the data active = inhibition above about 15%
Target sequence (Q9NXA8 whole entry, looked up): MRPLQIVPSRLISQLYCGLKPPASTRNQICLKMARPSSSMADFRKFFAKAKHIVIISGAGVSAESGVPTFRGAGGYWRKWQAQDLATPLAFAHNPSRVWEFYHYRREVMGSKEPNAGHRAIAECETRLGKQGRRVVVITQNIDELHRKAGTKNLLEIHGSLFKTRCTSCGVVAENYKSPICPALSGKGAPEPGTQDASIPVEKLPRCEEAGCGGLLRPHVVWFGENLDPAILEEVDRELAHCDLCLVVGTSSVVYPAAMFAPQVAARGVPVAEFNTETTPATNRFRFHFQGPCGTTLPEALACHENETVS
E-selectin induc – induces E-selectin expression in human endothelial cells; activation, % at 7.58 µM; 0.37% of 260,000 active; HUVEC E-selectin immunofluorescence imaging; normalized: neutral wells 0, TNF-alpha wells 100; P16581; AID 686992;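 active = mean E-selectin-positive cell signal at least 10% of the positive control, reached in at least 60% of replicates, without over 20% cell loss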
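Assay system: HUVEC, human umbilical vein endothelial cells / Amount: 3,000 HUVEC/well / Controls: TNF-alpha positive control, DMSO neutral control / Compound dosing: single concentration / Medium: EGM-2 over gelatin coat / Evaluation: percent E-selectin-positive cells / Signal: immunofluorescence imaging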
* hit, by the source's call. Compounds with a hit are over-represented: about 2.9% of the library has one in this group of screens.

Results for O=C(O)Cc1n[nH]c(=O)c2ccccc12 ?
E-selectin induc: 0

How did C/C(=N\NC(=O)CO/N=C(\C)c1cccs1)c1ccc(N)cc1 do in these assays?
DENV2 CPE rescue: 2; SIRT5 block: -7; E-selectin induc: 0

What do the screens show for `Nc1cc(-c2ccc(Br)cc2)[nH]n1`?
DENV2 CPE rescue: -1; SIRT5 block: -5

How did COc1ccc(-c2ccc3c(c2)O[C@H](CN(C)CC2CCOCC2)[C@@H](C)CN([C@H](C)CO)S3(=O)=O)cc1 do in these assays?
DENV2 CPE rescue: -8; SIRT5 block: 9; E-selectin induc: 1

What do the screens show for `C[C@@H]1CN([C@@H](C)CO)C(=O)c2cc(NS(=O)(=O)c3ccccc3)ccc2O[C@@H]1CN(C)C(=O)Nc1ccc2c(c1)OCO2`?
DENV2 CPE rescue: 49*; SIRT5 block: 0; E-selectin induc: 0

Results for O=C(N/N=C/c1cnc(N2CCOCC2)s1)c1ccccc1 ?
DENV2 CPE rescue: -2; SIRT5 block: 1

What do the screens show for `CCOC(=O)CCc1c(C)c2ccc(OC3CCCCC3=O)c(C)c2oc1=O` (centres undefined)?
DENV2 CPE rescue: -1; SIRT5 block: -2

What do the screens show for `CCCN(C)C[C@H]1Oc2cc(-c3ccncc3)ccc2S(=O)(=O)N([C@H](C)CO)C[C@H]1C`?
DENV2 CPE rescue: 1; SIRT5 block: 17*; E-selectin induc: 0

Results for Cc1cccc(N2CCN(C(=O)c3cc(S(=O)(=O)N(C)C)ccc3N3CCCC3)CC2)c1C ?
SIRT5 block: 1; E-selectin induc: -2

How did COc1ccc(-n2nc(C(=O)O)cc2-c2ccccc2)cc1 do in these assays?
DENV2 CPE rescue: -2; SIRT5 block: 18*

What do the screens show for `O=C(O)COc1ccc(/C=C2\SC(=Nc3ccccc3)N(c3ccccc3)C2=O)cc1`?
SIRT5 block: -5; E-selectin induc: 0

How did Cc1cc(NC(=O)CSc2ccc3nnc(-c4ccccc4)n3n2)no1 do in these assays?
DENV2 CPE rescue: 3; SIRT5 block: -4

What do the screens show for `O=C(N/N=C/c1cccs1)c1n[nH]c2c1CCCC2`?
DENV2 CPE rescue: 2; E-selectin induc: 75*

How did CCCCCNC(=O)C(c1cc2ccccc2o1)n1c(=O)c(-c2cc3ccccc3[nH]2)nc2ccccc21 (centres undefined) do in these assays?
DENV2 CPE rescue: inconclusive; SIRT5 block: -1; E-selectin induc: 2

How did CN(C)S(=O)(=O)c1ccc(C(=O)Nc2nnc(SCc3ccccc3)s2)cc1 do in these assays?
DENV2 CPE rescue: 4; SIRT5 block: -1; E-selectin induc: -1

Results for CN(C(=O)CSc1nc(-c2ccc(C(C)(C)C)cc2)c(C#N)c(=O)[nH]1)C1CCCCC1 ?
DENV2 CPE rescue: 5; SIRT5 block: 17*

What do the screens show for `O=C(NCc1ccncc1)c1ccc(NS(=O)(=O)c2ccccc2)cc1`?
DENV2 CPE rescue: 14; SIRT5 block: -3; E-selectin induc: 0

How did CCCN(C)C[C@@H]1OCCCC[C@H](C)Oc2ccc(NS(=O)(=O)c3ccc(C)cc3)cc2C(=O)N([C@@H](C)CO)C[C@H]1C do in these assays?
DENV2 CPE rescue: -9; SIRT5 block: 2; E-selectin induc: 0

Results for COCc1nnc(NC(=O)c2cccc(NC(=O)C(C)C)c2)s1 ?
DENV2 CPE rescue: 10; SIRT5 block: -5; E-selectin induc: -2

Results for COc1ccc(S(=O)(=O)Nc2ccc3c(c2)C(=O)N([C@@H](C)CO)C[C@@H](C)[C@H](CN(C)S(=O)(=O)c2ccc(Cl)cc2)O3)cc1 ?
DENV2 CPE rescue: 85*; E-selectin induc: 20

How did O=C(Nc1ccccc1)N1CC(=O)N2[C@H](C1)[C@H](c1ccc(C#CC3CCCCC3)cc1)[C@@H]2CO do in these assays?
DENV2 CPE rescue: -6; SIRT5 block: -2; E-selectin induc: 0

Results for CCSc1nc2sc3c(c2c(=O)n1CC)CCC3 ?
DENV2 CPE rescue: 40*; SIRT5 block: 0

How did O=C(C[C@H]1CC[C@H]2[C@@H](COC[C@@H](O)CN2C(=O)c2ccncc2)O1)Nc1ccc(-c2ccccc2)cc1 do in these assays?
DENV2 CPE rescue: -7; SIRT5 block: 27*; E-selectin induc: 0

How did C[n+]1c(-c2ccc(C=NNC(=O)c3ccc(C(=O)NN=Cc4ccc(-c5cn6ccccc6[n+]5C)cc4)cc3)cc2)cn2ccccc21 do in these assays?
DENV2 CPE rescue: inconclusive; SIRT5 block: 0; E-selectin induc: 0

Results for C[C@H]1CN([C@@H](C)CO)C(=O)c2cc(NC(=O)C3CCCCC3)ccc2O[C@@H]1CN(C)CC1CC1 ?
DENV2 CPE rescue: 0; SIRT5 block: 22*; E-selectin induc: 0

How did CC(CC(=O)N(C)C1CCCCC1)S(=O)(=O)c1ccc2c(c1)NC(=O)CO2 (centres undefined) do in these assays?
DENV2 CPE rescue: -5; SIRT5 block: -2; E-selectin induc: 7

Results for Cc1ccc(-c2csc(/C(C#N)=C/Nc3ccccc3SC(F)(F)F)n2)cc1 ?
DENV2 CPE rescue: -6; SIRT5 block: 0

What do the screens show for `S=P(N1CC1)(N1CC1)N1CC1`?
DENV2 CPE rescue: 42*; SIRT5 block: -2; E-selectin induc: 0

How did COc1cc(Cl)c(CC(=O)c2c[nH]c3ccccc23)cc1OC do in these assays?
DENV2 CPE rescue: -5; SIRT5 block: -2; E-selectin induc: 0

Results for N#C[C@@H]1[C@@H](c2ccc(-c3ccc(F)cc3)cc2)[C@H](CO)N1C(=O)Cc1ccccc1 ?
DENV2 CPE rescue: 7; SIRT5 block: 2; E-selectin induc: -1

Results for COc1ccccc1-c1ccc2c(c1)[C@H]1[C@H](CCN1S(=O)(=O)c1ccccc1F)[C@@H](CO)N2 ?
DENV2 CPE rescue: 9; SIRT5 block: 5; E-selectin induc: 1

Results for Cc1cccc(NC(=O)CSCC(=O)Nc2ccc(S(=O)(=O)N3CCCC3)cc2)c1 ?
DENV2 CPE rescue: -4; SIRT5 block: -1; E-selectin induc: -2

What do the screens show for `O=C(Nc1ccccc1N1CCOCC1)c1cccc(NS(=O)(=O)c2ccc(F)c(F)c2)c1`?
DENV2 CPE rescue: -6; SIRT5 block: 1

How did Cc1ccc(C(=O)NCC(=O)NCC(c2cccs2)N2CCOCC2)cc1 (centres undefined) do in these assays?
DENV2 CPE rescue: -4; SIRT5 block: -9; E-selectin induc: -1

What do the screens show for `Fc1ccc(F)c(C2=NNC(=Nc3ccccc3F)SC2)c1`?
DENV2 CPE rescue: 86*; SIRT5 block: 5

Screens as filed in PubChem BioAssay.
